This is an account of results in ChEMBL document CHEMBL1137462, “Indoloxypropanolamine analogues as 5-HT(1A) receptor antagonists” (Bioorg Med Chem Lett, 2007).

Test [1] deals with T1, 5-hydroxytryptamine receptor 1A (Homo sapiens) (UniProt P08908).
T1 sequence (whole entry): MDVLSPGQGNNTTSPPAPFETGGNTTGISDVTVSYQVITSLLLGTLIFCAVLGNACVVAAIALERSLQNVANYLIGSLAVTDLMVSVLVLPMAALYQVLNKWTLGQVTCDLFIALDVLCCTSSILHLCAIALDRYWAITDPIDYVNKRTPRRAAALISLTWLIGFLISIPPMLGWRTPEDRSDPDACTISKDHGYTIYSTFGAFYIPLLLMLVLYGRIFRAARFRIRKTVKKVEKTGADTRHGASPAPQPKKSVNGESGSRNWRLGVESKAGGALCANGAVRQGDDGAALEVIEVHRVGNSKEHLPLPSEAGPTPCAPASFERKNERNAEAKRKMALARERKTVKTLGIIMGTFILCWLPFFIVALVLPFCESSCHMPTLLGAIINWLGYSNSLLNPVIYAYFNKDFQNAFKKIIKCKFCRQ
The test can be described thus: Antagonist activity at human 5HT1A expressed in mouse LM(tK-) cells assessed as inhibition of 5-HT-stimulated [35S]GTP-gamma-S binding at 10 uM. It counts as functional, cell-based. The arrangement: scale not given: the % may be the effect or the level left. The method in brief: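 Human 5-HT1A receptor expressed in mouse LM(tk-) cells. [35S]GTPγS binding was stimulated with 300 nM 5-HT, and inhibition was measured at a single compound concentration, the highest that could be accurately tested.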
In general terms: GTPγS resists hydrolysis and so accumulates on activated G proteins.

The target in test [2] is T2, 5-hydroxytryptamine receptor 1A (Homo sapiens, UniProt P08908).
T2 sequence (P08908 whole entry): T1 sequence (whole entry)
The test is described as follows: Displacement of [3H]DPAT from human 5HT1A receptor. Summed up:
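Radioligand binding in vitro using cell lines expressing the human 5-HT1A receptor. Values are mean ± SEM of at least three determinations.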

The target in test [3] is T1, 5-hydroxytryptamine receptor 1A (Homo sapiens). The test is described as follows: Antagonist activity at human 5HT1A expressed in mouse LM(tK-) cells assessed as maximal inhibition of 5-HT-stimulated [35S]GTPgammaS binding. The test is classed as functional, cell-based. More on the design: scale not given: the % may be the effect or the level left.
The target of test [4] is T2, 5-hydroxytryptamine receptor 1A. The test can be described thus: Antagonist activity at human 5HT1A expressed in mouse LM(tK-) cells assessed as inhibition of 5-HT-stimulated [35S]GTP-gamma-S binding. It counts as functional, cell-based. Summed up:
(§1)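 [35S]GTPγS binding in mouse LM(tk−) cells expressing the human 5-HT1A receptor, with binding stimulated by 300 nM 5-HT. Ki was calculated from inhibition of that stimulation. Maximal inhibition was expressed as a percentage of the stimulation produced by a maximal 5-HT concentration. Where Ki could not be obtained, inhibition was read at the highest accurately testable compound concentration.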

The target in test [5] is Beta-2 adrenergic receptor (Homo sapiens, UniProt P07550). The test can be described thus: Binding affinity at human adrenergic beta2 receptor.
Chain of Beta-2 adrenergic receptor (P07550 whole entry): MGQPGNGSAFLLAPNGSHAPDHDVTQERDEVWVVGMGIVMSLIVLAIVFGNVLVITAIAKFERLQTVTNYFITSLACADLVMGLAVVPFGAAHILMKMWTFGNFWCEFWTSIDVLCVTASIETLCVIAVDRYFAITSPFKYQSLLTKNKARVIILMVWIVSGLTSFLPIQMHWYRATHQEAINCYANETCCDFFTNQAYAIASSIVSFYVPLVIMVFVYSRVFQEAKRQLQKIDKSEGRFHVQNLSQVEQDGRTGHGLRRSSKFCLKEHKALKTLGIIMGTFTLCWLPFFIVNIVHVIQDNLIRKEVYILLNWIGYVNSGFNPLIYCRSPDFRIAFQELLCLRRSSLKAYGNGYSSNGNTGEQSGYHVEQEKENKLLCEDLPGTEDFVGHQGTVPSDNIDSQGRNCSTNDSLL
In test [6] the target is Beta-1 adrenergic receptor (Homo sapiens, UniProt P08588). The test can be described thus: Binding affinity at human adrenergic beta-1 receptor.
Chain of Beta-1 adrenergic receptor (P08588 whole entry): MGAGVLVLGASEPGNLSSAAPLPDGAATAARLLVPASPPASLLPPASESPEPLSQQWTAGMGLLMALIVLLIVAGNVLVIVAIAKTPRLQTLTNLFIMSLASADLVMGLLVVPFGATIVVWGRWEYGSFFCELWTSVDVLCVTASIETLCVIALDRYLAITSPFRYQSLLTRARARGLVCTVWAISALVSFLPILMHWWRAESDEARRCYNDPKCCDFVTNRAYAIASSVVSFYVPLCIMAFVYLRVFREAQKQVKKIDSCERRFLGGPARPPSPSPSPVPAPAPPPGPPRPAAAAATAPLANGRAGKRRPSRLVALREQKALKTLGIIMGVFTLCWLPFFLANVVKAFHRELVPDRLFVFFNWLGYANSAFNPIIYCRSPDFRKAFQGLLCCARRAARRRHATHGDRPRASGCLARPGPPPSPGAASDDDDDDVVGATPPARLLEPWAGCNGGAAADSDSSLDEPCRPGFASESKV
The target of test [7] is T2, 5-hydroxytryptamine receptor 1A. The test can be described thus: Antagonist activity at human 5HT1A expressed in mouse LM(tK-) cells assessed as 5-HT-stimulated [35S]GTPgammaS binding. The test is classed as functional, cell-based. The method in brief:
as §1

The target in test [8] is T1, 5-hydroxytryptamine receptor 1A (Homo sapiens). The test can be described thus: Antagonist activity at human 5HT1A expressed in mouse LM(tK-) cells assessed as maximal 5-HT-stimulated [35S]GTPgammaS binding relative to 5HT. The test is classed as functional, cell-based.
Test [9] deals with Rattus norvegicus. The test is described as follows: Blockade of 8-OH-DPAT-induced increase in serum corticosterone level in male Spargue-Dawley rat at 1.0 mg/kg, sc. The test is classed as functional. The following applies: route subcutaneous. The method in brief:
(§2)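 Male Sprague–Dawley rats received compound sc at 0.03–1.0 mg/kg, 15 min before 0.3 mg/kg sc 8-OH-DPAT. Rats were killed 1 h after the agonist. Serum corticosterone was measured with a 3H-corticosterone kit. Results are mean and standard error, n = 5 rats per group, with percent antagonism of the 8-OH-DPAT-induced rise.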

In test [10] the test system is Rattus norvegicus. The test is described as follows: Blockade of 8-OH-DPAT-induced increase in serum corticosterone level in Spargue-Dawley rat at 0.1 mg/kg, sc. The test is classed as functional. The following applies: route subcutaneous. Summed up: as §2
Test [11] relates to Rattus norvegicus. The test is described as follows: Blockade of 8-OH-DPAT-induced increase in serum corticosterone level in Spargue-Dawley rat at 0.03 mg/kg, sc. The test is classed as functional. The following applies: route subcutaneous. Summed up:
as §2

For test [12], the system named is Rattus norvegicus. The test can be described thus: Blockade of 8-OH-DPAT-induced increase in serum corticosterone level in Spargue-Dawley rat at 0.3 mg/kg, sc. It counts as functional. The following applies: route subcutaneous. Summed up:
as §2

For test [13], the system named is Rattus norvegicus. The test is described as follows: Blockade of 8-OH-DPAT-induced increase in serum corticosterone level in sc dosed Spargue-Dawley rat. It counts as functional. Summed up:
as §2

In general, Ki refers to a measure of affinity in units of concentration, obtained from inhibition or displacement. Broadly, the EC50 is the midpoint of the concentration-response curve. One may read the Emax as the size of the effect at its maximum, as opposed to the concentration needed. One may read the ED50 as the dose that gives a 50% effect, or the effect in half of the subjects.

On to `COC(CNC12CC3CC(CC(C3)C1)C2)COc1cccc2[nH]ccc12` (configuration not stated), for which the Activity in test [1] was determined as 28.9%. In test [2], this compound had a Ki of 0.032 µM.

In the case of `OC(CCOc1cccc2[nH]ccc12)CNC12CC3CC(CC(C3)C1)C2` (configuration not stated), the inhibitory constant (Ki) in [2] was 0.551 µM.

With `CC(C)NCC(O)COc1cccc2[nH]ccc12` (configuration not stated), the Activity in test [3] was 9.76%.

Turning to `O[C@@H](CNC12CC3CC(CC(C3)C1)C2)COc1cccc2[nH]ccc12`, the inhibitory constant (Ki) in test [4] was found to be 0.00465 µM; in test [5], 0.00663 µM; in [6], 0.00792 µM; in test [2], 0.00389 µM. For the same compound, in test [3], the Activity was 6.38%.

With `CC(C)NCC(O)CCOc1cccc2[nH]ccc12` (configuration not stated), the affinity in test [2] corresponds to a Ki of 1.77 µM.

`C[C@](O)(CNC12CC3CC(CC(C3)C1)C2)COc1cccc2[nH]ccc12`: affinity in test [2] was put at a Ki of 0.868 µM.

Regarding `COC(CNC1CCCCC1)COc1cccc2[nH]ccc12` (configuration not stated), the Activity in test [1] is 36.2%. Besides, the affinity in [2] corresponds to a Ki of 0.0406 µM.

As for `O[C@H](CNC12CC3CC(CC(C3)C1)C2)COc1cccc2[nH]ccc12`, the Ki in test [4] was determined as 0.0299 µM; in test [2], 0.0183 µM. The Activity in [3] is 3.15%.

As to `OC(CNC1CCCC1)COc1cccc2[nH]ccc12` (configuration not stated), the Ki is 0.0355 µM in [4] and 0.0106 µM in [2]. In addition, in test [3], the Activity is 11.8%.

For `OC(CNC12CC3CC(CC(C3)C1)C2)COc1cccc2[nH]ccc12` (configuration not stated), the Ki in test [4] worked out at 0.00784 µM; in [2], 0.00929 µM. The Activity in [3] was 6.56%.

In test [2], `OC(CNC1CCCCC1)COc1ccc2[nH]ccc2c1` (configuration not stated) registered a Ki of more than 3 µM.

With `OC(CCNC1CCCCC1)COc1cccc2[nH]ccc12` (configuration not stated), the concentration giving a half-maximal response (EC50) in test [7] was determined as 0.394 µM. Moreover, the maximal response (Emax) in [8] was 45.6%. Besides, the inhibitory constant (Ki) in test [2] amounted to 0.125 µM.

For the compound `c1cc(OCCCNC2CCCCC2)c2cc[nH]c2c1`, in [1], the Activity amounted to 31.3%. Also, the inhibitory constant (Ki) in test [2] came out at 0.0784 µM.

Take `OC(CNC1CCCCCC1)COc1cccc2[nH]ccc12` (configuration not stated): the results for the inhibition constant Ki in test [4] and in [2] were 0.0113 µM and 0.00682 µM, respectively. In addition, in test [3], the Activity worked out at 8.9%.

In test [2], `C[C@](O)(CNC1CCCCC1)COc1cccc2[nH]ccc12` gave a Ki of 1.45 µM.

In test [2], `OC(CNC12CC3CC(CC(C3)C1)C2)COc1ccc2[nH]ccc2c1` (configuration not stated) yielded a Ki of 0.833 µM.

On to `c1cc(OCCCNC2CCCC2)c2cc[nH]c2c1`, for which the inhibition constant (Ki) in test [4] was 0.233 µM; in [2], 0.0943 µM. In addition, the Activity in [3] was 24.8%.

Turning to `OC(CCNC12CC3CC(CC(C3)C1)C2)COc1cccc2[nH]ccc12` (configuration not stated), in test [7], the EC50 came out at 0.854 µM. In addition, the maximum response (Emax) in test [8] worked out at 51.8%. The compound further came in with a Ki in [2] of 0.0761 µM.

For the compound `CCC(CC)NCC(O)COc1cccc2[nH]ccc12` (configuration not stated), the Ki is 0.0498 µM in [4] and 0.0286 µM in [2]. The Activity in [3] is 4.74%.

Regarding `O[C@H](CNC1CCCCC1)COc1cccc2[nH]ccc12`, the results for the inhibition constant (Ki) in test [4] and in test [2] were 0.0508 µM and 0.0261 µM, respectively. Also, the Activity in [3] was found to be 8.87%.

Regarding `O[C@@H](CNC1C2CC3CC(C2)CC1C3)COc1cccc2[nH]ccc12` (some centres not stated), the figures for the inhibition constant Ki in test [4] and in test [2] were 0.024 µM and 0.0112 µM, respectively. The Activity in test [3] amounted to 8.75%.

In [2], `OC(CCOc1cccc2[nH]ccc12)CNC1CCCCC1` (configuration not stated) came in with a Ki of 0.872 µM.

With `OC(CNC1CCCCC1)COc1cccc2[nH]ccc12` (configuration not stated), the Ki amounted to 0.00983 µM in [4] and 0.00358 µM in test [2]. Moreover, in [3], the Activity is 9.88%.

On to `O[C@@H](CNC1CCCCC1)COc1cccc2[nH]ccc12`, for which the inhibition constant Ki in test [4] amounted to 0.00668 µM; in test [5], 0.00375 µM; in test [6], 0.00237 µM; in [2] it was 0.00133 µM. The Activity with Rattus norvegicus [9] is 92%; with Rattus norvegicus [10], 26%; in the test on Rattus norvegicus [11], 13%; in the test with Rattus norvegicus [12], 53%; in test [3], 7.52%. The ED50 in the test on Rattus norvegicus [13] came out at 2.5 mg/kg.
